Fewer inactive variants are shown than the library holds.
B1: tRNA (parent)
chain: GUUCCGUUGGCGUAAUGGUAACGCGUCUCCCUCCUAAGGAGAAGACUGCGGGUUCGAGUCCCGUACGGAACG

Variants of: B1
Experiment: yeast fitness relative to wild type (ratio to wild type); higher = fitter; tRNA-Arg(CCU), competitive growth, 37 C, YPD
Method in brief: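 A pool of Saccharomyces cerevisiae strains, each with a tRNA-Arg(CCU) gene variant at the native genomic locus, was competed in YPD at 37°C for 24 hours across six parallel replicates. The variants had been chemically synthesised at a 3% per-site mutation rate over 69 sites, and gene amplicons before and after competition were read by 100-nucleotide paired-end sequencing. Darwinian fitness relative to wild type rested on changes in genotype frequencies. Genotypes required ≥ 100 starting reads, and estimates < 0.5 were set to 0.5.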
C27G C29G C46A A65G C66U showed a yeast fitness of no more than 0.5.
C27G C33U G44C C49U showed a yeast fitness of no more than 0.5.
C27U C29U C49G A69G showed a yeast fitness of no more than 0.5.
C27G G48A G67C A69U showed a yeast fitness of 0.525.
C27G A45U A70C gave a yeast fitness of 0.614.
Work on C27G C46G U53G G58C C61A yielded a yeast fitness of no more than 0.5.
C27G A43U U53C gave a yeast fitness of no more than 0.5.
C27U C33G C34G G44A G50A G52A G56A gave a yeast fitness of no more than 0.5.
C27U C31A G44C A70G gave a yeast fitness of no more than 0.5.
In the case of C27U C31A A57U, the yeast fitness is reported as no more than 0.5.
Variant C27G C55A A70U has a yeast fitness of no more than 0.5.
With C27G C33G G41A A65C the yeast fitness was no more than 0.5.
C27U C34U A45G U47C C60G showed a yeast fitness of no more than 0.5.
With C27G U28G A36U A45U C49G the yeast fitness was no more than 0.5.
Variant C27U C29A has a yeast fitness of 0.737.
C27U C29U gave a yeast fitness of 0.792.
Variant C27G C34G U54A A70U has a yeast fitness of no more than 0.5.
Variant C27U C34G A45U C60A has a yeast fitness of no more than 0.5.
In the case of C27U A69C, the yeast fitness is reported as 1.01.
With C27G C49U U54G the yeast fitness was no more than 0.5.
With C27U C31U A40U A45U C49G A65C the yeast fitness was no more than 0.5.
For C27U C34U G44A, the yeast fitness was no more than 0.5.
Variant C27G A43U A57G has a yeast fitness of no more than 0.5.
With C27G A43G C49U the yeast fitness was 0.59.
With C27G C29U the yeast fitness was 0.578.
For C27U C33U A40C C55A, the yeast fitness was no more than 0.5.
With C27G U28C C61U the yeast fitness was no more than 0.5.
C27U C29U A36C showed a yeast fitness of no more than 0.5.
In the case of C27G C29U A37G A45G C60A G68A, the yeast fitness is reported as no more than 0.5.
For C27G C49A G58C, the yeast fitness was no more than 0.5.
In the case of C27U C33A A40C, the yeast fitness is reported as 0.574.
For C27G C31A A70C, the yeast fitness was 0.539.
C27G G38A G67U gave a yeast fitness of no more than 0.5.
C27U C29G C46A gave a yeast fitness of 0.539.
C27G C31U U53C C66A showed a yeast fitness of no more than 0.5.
With C27U C30G A40C G44A G52A A70U the yeast fitness was no more than 0.5.
Work on C27G C49A A57U yielded a yeast fitness of no more than 0.5.
For C27G G48A, the yeast fitness was 0.565.
Variant C27G G48C has a yeast fitness of 0.632.
C27U C46A G50A C62U showed a yeast fitness of 0.888.
C27G G44C A45G A65G gave a yeast fitness of no more than 0.5.
For C27G C46U A70G, the yeast fitness was 0.727.
Work on C27G C46U A70C yielded a yeast fitness of 0.729.
With C27G G48C A69G the yeast fitness was no more than 0.5.
Variant C27G U28A C30G C31U A40G G67A has a yeast fitness of no more than 0.5.
For C27G A65U G68U, the yeast fitness was 0.583.
For C27U A45U C66U, the yeast fitness was 0.7.
In the case of C27U C46G A65G, the yeast fitness is reported as 0.725.
C27G A70G gave a yeast fitness of 0.718.
Work on C27U A40C G58A A70C yielded a yeast fitness of 0.511.
C27G U32C A57G showed a yeast fitness of 0.578.
C27U A36U showed a yeast fitness of 0.638.
C27U A36C showed a yeast fitness of 0.541.
With C27G A43U C55G the yeast fitness was no more than 0.5.
Work on C27G C55G A70U yielded a yeast fitness of 0.617.
In the case of C27G C33G G39A C46U C60G, the yeast fitness is reported as no more than 0.5.
C27U A36U G44A gave a yeast fitness of no more than 0.5.
Work on C27G A57U U59C yielded a yeast fitness of 0.508.
With C27U A40C the yeast fitness was 0.809.
For C27G C31A G56A, the yeast fitness was no more than 0.5.
Work on C27U C33G C34U C61U G67A G68C yielded a yeast fitness of no more than 0.5.
For C27G C33G G51C C60U C61U, the yeast fitness was no more than 0.5.
Work on C27G G52C yielded a yeast fitness of 0.549.
C27G C30G C62A gave a yeast fitness of no more than 0.5.
Variant C27G U53G A70G has a yeast fitness of no more than 0.5.
C27U C30G A40G G51C gave a yeast fitness of no more than 0.5.
In the case of C27U A36C C61U, the yeast fitness is reported as no more than 0.5.
C27G G67A showed a yeast fitness of 0.637.
Work on C27G G67C yielded a yeast fitness of 0.677.
C27U A36U G38C A43C C66U showed a yeast fitness of no more than 0.5.
With C27U C55A the yeast fitness was 0.583.
With C27U A57U the yeast fitness was 0.668.
For C27U A57G, the yeast fitness was 0.959.
With C27U A57C the yeast fitness was 0.676.
Work on C27G C62A yielded a yeast fitness of 0.516.
With C27G C62G the yeast fitness was 0.695.
In the case of C27U C34A G44C C62A, the yeast fitness is reported as 0.539.
C27U A42U showed a yeast fitness of 1.09.
C27U A42C gave a yeast fitness of 0.997.
With C27G A43C G56C the yeast fitness was no more than 0.5.
For C27U C33U G51A, the yeast fitness was 0.612.
Work on C27U C46U A65U A70C yielded a yeast fitness of 0.828.
C27G G56A gave a yeast fitness of 0.614.
Variant C27G A45G has a yeast fitness of 0.722.
With C27U C33U A37U G51A A70G the yeast fitness was 0.552.
With C27U A37G the yeast fitness was 0.899.
Work on C27U A37C yielded a yeast fitness of 0.664.
With C27U A37U the yeast fitness was 0.626.
In the case of C27G G50A C55G C62G G67U, the yeast fitness is reported as no more than 0.5.
C27G G48A C60U showed a yeast fitness of no more than 0.5.
For C27G G48A C60G, the yeast fitness was 0.751.
In the case of C27G C31U A65U A70U, the yeast fitness is reported as no more than 0.5.
C27G C34G gave a yeast fitness of no more than 0.5.
With C27G C30U G38C G58A the yeast fitness was 0.679.
C27U A36U U54A A69C gave a yeast fitness of 0.624.
C27U A43C A69U showed a yeast fitness of 0.882.
For C27G C46U A69C, the yeast fitness was 0.735.
Work on C27G C31A G58C yielded a yeast fitness of no more than 0.5.
With C27U A36G U47G G50A the yeast fitness was no more than 0.5.
Variant C27U A43C U59A has a yeast fitness of 0.645.
In the case of C27G C55U G67C, the yeast fitness is reported as no more than 0.5.
C27G A65C gave a yeast fitness of 0.641.
Variant C27U A37C A40U A43U has a yeast fitness of 0.541.
In the case of C27U C29G A57C C61A, the yeast fitness is reported as no more than 0.5.
Work on C27U C30U U53A C66U yielded a yeast fitness of no more than 0.5.
In the case of C27U C30U U53A A69C, the yeast fitness is reported as 0.507.
C27G U32A showed a yeast fitness of 0.539.
With C27G U32G the yeast fitness was no more than 0.5.
With C27G U32C the yeast fitness was 0.935.
Work on C27G U28C G52A C60G G68U A69C yielded a yeast fitness of no more than 0.5.
For C27G C46G A65G, the yeast fitness was 0.631.
Variant C27G C66G has a yeast fitness of 0.579.
In the case of C27G C66U, the yeast fitness is reported as 0.621.
In the case of C27G C66A, the yeast fitness is reported as no more than 0.5.
Variant C27G U32C A42C G48C C55G C60U has a yeast fitness of no more than 0.5.
In the case of C27G C31U C60A, the yeast fitness is reported as 0.602.
C27U C31U U53C A70U showed a yeast fitness of no more than 0.5.
For C27G C49U, the yeast fitness was 0.614.
C27G C49G showed a yeast fitness of 0.621.
Work on C27G U32G A36C C46G A70U yielded a yeast fitness of no more than 0.5.
Variant C27U C34G A57G C62A has a yeast fitness of no more than 0.5.
For C27G G38C C55U, the yeast fitness was no more than 0.5.
Work on C27U A70C yielded a yeast fitness of 1.03.
In the case of C27U A70G, the yeast fitness is reported as 0.988.
C27U A70U showed a yeast fitness of 0.988.
C27U C30U A40U G48C G63A showed a yeast fitness of 0.535.
Variant C27U C30U C46U U54G A70G has a yeast fitness of 0.655.
Variant C27G C34A G68C has a yeast fitness of no more than 0.5.
Variant C27U C30U has a yeast fitness of 0.825.
Work on C27U C30A yielded a yeast fitness of 0.773.
For C27U C46A A70G, the yeast fitness was 0.66.
Variant C27G C34G C46U has a yeast fitness of 0.65.
With C27G A57C U59A C62G G68A the yeast fitness was 0.532.
For C27U C46A, the yeast fitness was 0.942.
C27U C46U gave a yeast fitness of 0.978.
C27U C46G gave a yeast fitness of 1.04.
C27U A37C A40U A43U A65U gave a yeast fitness of no more than 0.5.
In the case of C27G U28C C62G, the yeast fitness is reported as no more than 0.5.
C27G G39C A69U gave a yeast fitness of 0.566.
In the case of C27G C31U C46G G51C, the yeast fitness is reported as no more than 0.5.
C27U C29G C55U A65G C66A showed a yeast fitness of no more than 0.5.
In the case of C27G C46U U54C, the yeast fitness is reported as 0.738.
C27G C31A C33G C49U G58C gave a yeast fitness of no more than 0.5.
Variant C27U C29G C61U has a yeast fitness of 0.675.
C27U C33G A43G showed a yeast fitness of no more than 0.5.
Work on C27U C31U yielded a yeast fitness of 1.07.
Variant C27U C31G has a yeast fitness of 0.713.
For C27U C30U U53A A65G A69C, the yeast fitness was no more than 0.5.
Variant C27U A36U A43G C46U has a yeast fitness of 0.559.
With C27G G39C the yeast fitness was 0.585.
C27G C46U G50A C66U showed a yeast fitness of no more than 0.5.
In the case of C27U C34G A40G C46G C49A U59C, the yeast fitness is reported as no more than 0.5.
Work on C27G C31G U59C yielded a yeast fitness of 0.604.
For C27G C31G U59A, the yeast fitness was no more than 0.5.
C27G U32A G39A gave a yeast fitness of 0.572.
C27U C34U U35C U47C U53G A69U gave a yeast fitness of no more than 0.5.
Work on C27G C55A C66U yielded a yeast fitness of 0.545.
C27G U53A G63A gave a yeast fitness of no more than 0.5.
Work on C27G G48C G52C C62G yielded a yeast fitness of no more than 0.5.
With C27U A43C G68U the yeast fitness was 0.612.
Work on C27G C31A C60G yielded a yeast fitness of no more than 0.5.
With C27G C34A C46G C55A the yeast fitness was no more than 0.5.
With C27U A45C C55G G58C the yeast fitness was no more than 0.5.
C27U C34G A45U gave a yeast fitness of 0.511.
C27G C29A C62U showed a yeast fitness of 0.647.
In the case of C27U C49A U64C G67A, the yeast fitness is reported as no more than 0.5.
For C27U C30U C34G A37C A57G C61A, the yeast fitness was no more than 0.5.

— the RNAGym collection of RNA variant scans (doi:10.1126/science.aae0568)
